# Reference: ChEMBL document CHEMBL1155462, “Structure-activity relationship for thiohydantoin androgen receptor antagonists for castration-resistant prostate cancer (CRPC)” (J Med Chem, 2010)
# Active and inactive are the calls of the source. No cut-off for these calls is given here.
# Key:
# LNCaP [1] = assay: Inhibition of prostate specific antigen expression in human LNCAP cells at 1.25 to 10 uM in presence of fetal bovine serum; format: functional, cell-based
# LNCaP [2] = assay: Inhibition of prostate specific antigen expression in human LNCAP cells at 0.625 to 20 uM in presence of fetal bovine serum; format: functional, cell-based
# LNCaP [3] = assay: Inhibition of prostate specific antigen expression in human LNCAP cells at 0.625 to 5 uM in presence of fetal bovine serum; format: functional, cell-based
# [4] = target: T1, Androgen receptor (Rattus norvegicus) (UniProt P15207); assay: Antagonist activity at androgen receptor in rat prostate gland at 1.25 to 10 uM by luciferase reporter gene assay; format: functional, tissue-based
# T1 sequence (whole entry): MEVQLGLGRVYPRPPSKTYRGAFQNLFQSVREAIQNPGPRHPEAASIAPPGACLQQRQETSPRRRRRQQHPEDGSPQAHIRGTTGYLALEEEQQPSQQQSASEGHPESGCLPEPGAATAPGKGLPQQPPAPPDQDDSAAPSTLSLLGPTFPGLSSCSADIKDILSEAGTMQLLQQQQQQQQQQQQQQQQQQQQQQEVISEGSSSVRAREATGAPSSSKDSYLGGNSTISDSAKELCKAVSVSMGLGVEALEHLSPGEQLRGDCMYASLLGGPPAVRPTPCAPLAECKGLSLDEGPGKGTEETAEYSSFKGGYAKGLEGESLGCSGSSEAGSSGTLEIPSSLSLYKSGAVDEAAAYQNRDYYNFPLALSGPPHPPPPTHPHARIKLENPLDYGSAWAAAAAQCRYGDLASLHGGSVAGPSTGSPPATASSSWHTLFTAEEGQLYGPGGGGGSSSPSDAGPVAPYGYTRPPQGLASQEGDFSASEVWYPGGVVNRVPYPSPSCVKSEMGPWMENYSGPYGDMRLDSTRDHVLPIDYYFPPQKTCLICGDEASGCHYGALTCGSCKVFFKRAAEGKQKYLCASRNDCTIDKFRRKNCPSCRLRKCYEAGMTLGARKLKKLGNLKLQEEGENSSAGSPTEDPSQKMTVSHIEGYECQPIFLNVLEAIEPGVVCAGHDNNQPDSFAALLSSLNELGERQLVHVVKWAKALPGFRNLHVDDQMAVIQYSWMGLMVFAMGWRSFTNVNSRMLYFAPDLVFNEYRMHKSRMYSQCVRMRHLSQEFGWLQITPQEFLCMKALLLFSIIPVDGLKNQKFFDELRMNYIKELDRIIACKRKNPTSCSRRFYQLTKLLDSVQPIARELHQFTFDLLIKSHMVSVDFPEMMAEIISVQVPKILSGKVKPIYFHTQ
# LNCaP [5] = assay: Inhibition of prostate specific antigen secretion in human LNCAP cells expressing androgen receptor at 1.25 to 10 uM in presence of charcoal stripped serum; format: functional, cell-based
# In short: (§1)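 LNCaP/AR cells were made by viral infection with an AR cDNA to express 3–5 fold higher AR levels, mimicking CRPC. They were assayed in charcoal-stripped serum to mimic androgen depletion. Read-out was PSA level, with DMSO as the vehicle.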
# LNCaP [6] = assay: Inhibition of prostate specific antigen expression in human LNCAP cells in presence of fetal bovine serum; format: functional, cell-based
# [7] = target: T1, Androgen receptor (Rattus norvegicus); assay: Antagonist activity at androgen receptor in rat prostate gland at 0.625 to 20 uM by luciferase reporter gene assay; format: functional, tissue-based
# LNCaP [8] = assay: Inhibition of prostate specific antigen expression in human LNCAP cells at 100 to 1000 nM in presence of fetal bovine serum; format: functional, cell-based
# LNCaP [9] = assay: Inhibition of prostate specific antigen secretion in human LNCAP cells expressing androgen receptor at 100 to 1000 nM in presence of charcoal stripped serum; format: functional, cell-based; in short: as §1
smiles,measurement,setting,value
N#Cc1ccc(N2C(=O)C3(CCC3)N(c3ccc(-c4ccccc4)cc3)C2=S)cc1C(F)(F)F,Activity,LNCaP [1],Active
CC1(C)C(=O)N(c2ccc(C#N)c(C(F)(F)F)c2)C(=S)N1CCCCCCCN=[N+]=[N-],Activity,LNCaP [2],Active
CC1(C)C(=O)N(c2ccc(C#N)c(C(F)(F)F)c2)C(=O)N1c1ccc(O)cc1,Activity,LNCaP [3],Active
same,Activity,[4],Active
N#Cc1ccc(N2C(=O)C3(CCC3)N(c3ccc(CCCC(N)=O)cc3)C2=S)cc1C(F)(F)F,inhibition,LNCaP [5],Active
CNC(=O)CCc1ccc(N2C(=S)N(c3ccc(C#N)c(C(F)(F)F)c3)C(=O)C23CCC3)cc1,inhibition,LNCaP [5],Active
N#Cc1ccc(N2C(=O)C3(CCC3)N(c3ccc(C=O)cc3)C2=S)cc1C(F)(F)F,IC50,LNCaP [6],0.2 µM
CNC(=O)c1ccc(N2C(=S)N(c3ccc(C#N)c(C(F)(F)F)c3)C(=O)C23CCC3)cc1,Activity,[4],Active
Cc1ccc(N2C(=S)N(c3ccc(C#N)c(C(F)(F)F)c3)/C(=N\C(=S)Nc3ccccc3)C23CCC3)cc1,Activity,LNCaP [1],Active
same,Activity,[4],Active
CCC1(CC)C(=O)N(c2ccc(C#N)c(C(F)(F)F)c2)C(=S)N1c1ccc(C)cc1,Activity,[7],inactive
Cc1ccc(N2C(=S)N(c3ccc(C#N)c(C(F)(F)F)c3)C(=O)C2(CCl)CCl)cc1,Activity,LNCaP [3],inactive
CC1(C)C(=O)N(c2ccc(C#N)c(C(F)(F)F)c2)C(=S)N1c1ccc(N=[N+]=[N-])cc1,Activity,LNCaP [2],Active
same,Activity,[7],Active
N#Cc1ccc(N2C(=O)C3(CCC3)N(c3ccc(O)cc3F)C2=S)cc1C(F)(F)F,Activity,[4],Active
N#Cc1ccc(N2C(=O)C3(CCC3)N(c3ccc(N4CCNCC4)cc3)C2=S)cc1C(F)(F)F,inhibition,LNCaP [5],Active
CN(C)C(=O)CCCc1ccc(N2C(=S)N(c3ccc(C#N)c(C(F)(F)F)c3)C(=O)C23CCC3)cc1,Activity,LNCaP [8],Active
CC1(C)C(=O)N(c2ccc(C#N)c(C(F)(F)F)c2)C(=S)N1CCCCO,Activity,LNCaP [2],Active
same,Activity,LNCaP [1],Active
Cc1ccc(N2C(=S)N(c3ccc(C#N)c(C(F)(F)F)c3)C(=O)C23CCN(C)CC3)cc1,Activity,LNCaP [2],inactive
Cc1ccc(N2/C(=N/c3ccc(C#N)c(C(F)(F)F)c3)S/C(=N\C(=S)Nc3ccc(C#N)c(C(F)(F)F)c3)C2(C)C)cc1,Activity,LNCaP [1],Active
same,Activity,[4],Active
CCC1(C)C(=O)N(c2ccc(C#N)c(C(F)(F)F)c2)C(=S)N1c1ccc(C)cc1 (stereo not drawn),Activity,[7],inactive
Cc1ccc(N2C(=S)N(c3ccc(C#N)c(C(F)(F)F)c3)C(=N)C23CCC3)cc1,Activity,LNCaP [3],Active
same,Activity,LNCaP [1],Active
Cc1ccc(N2C(=S)N(c3ccc(C#N)c(C(F)(F)F)c3)C(=O)C2(C)CF)cc1 (stereo not drawn),Activity,LNCaP [3],Active
CCC1(C)C(=O)N(c2ccc(C)cc2)C(=S)N1c1ccc(C#N)c(C(F)(F)F)c1 (stereo not drawn),Activity,[7],inactive
CCC1(CC)C(=O)N(c2ccc(C)cc2)C(=S)N1c1ccc(C#N)c(C(F)(F)F)c1,Activity,[7],inactive
CC1(C)C(=O)N(c2ccc(C#N)c(C(F)(F)F)c2)C(=S)N1c1ccc(C(F)(F)F)cc1,Activity,LNCaP [1],Active
CNC(=O)c1ccc(N2C(=S)N(c3ccc(C#N)c(C(F)(F)F)c3)C(=O)C23CCCC3)cc1F,Activity,LNCaP [9],Active
CCC1C(=O)N(c2ccc(C#N)c(C(F)(F)F)c2)C(=S)N1c1ccc(C)cc1 (stereo not drawn),Activity,[7],inactive
N#CCCCc1ccc(N2C(=S)N(c3ccc(C#N)c(C(F)(F)F)c3)C(=O)C23CCC3)cc1,Activity,LNCaP [8],Active
CNC(=O)c1ccc(N2C(=S)N(c3ccc(C#N)c(C(F)(F)F)c3)C(=O)C2(C)C)cc1F,Activity,LNCaP [9],Active
CC1(C)C(=O)N(c2ccc(C#N)c(C(F)(F)F)c2)C(=S)N1CCCN=[N+]=[N-],Activity,LNCaP [2],Active
Cc1ccc(N2C(=S)N(c3ccc(C#N)c(C(F)(F)F)c3)C(=O)C23CCCCC3)cc1,Activity,LNCaP [2],inactive
Cc1ccc(N2/C(=N/c3ccc(C#N)c(C(F)(F)F)c3)S/C(=N\C(=S)Nc3ccc(C#N)c(C(F)(F)F)c3)C23CCC3)cc1,Activity,LNCaP [1],Active
same,Activity,[4],Active
Cc1ccc(N2CC(=O)N(c3ccc(C#N)c(C(F)(F)F)c3)C2=S)cc1,Activity,[7],inactive
C/N=C1\N(c2ccc(C#N)c(C(F)(F)F)c2)C(=S)N(c2ccc(C)cc2)C12CCC2,Activity,LNCaP [1],Active
same,Activity,[4],Active
Cc1ccc(N2C(=S)N(c3ccc(C#N)c(C(F)(F)F)c3)C(=O)C23CCCC3)cc1,Activity,LNCaP [2],Active
same,Activity,LNCaP [1],Active
CCCC1C(=O)N(c2ccc(C#N)c(C(F)(F)F)c2)C(=S)N1c1ccc(C)cc1 (stereo not drawn),Activity,[7],inactive
CNC(=O)c1ccc(N2C(=S)N(c3ccc(C#N)c(C(F)(F)F)c3)C(=O)C2(C)C)cc1,Activity,[4],Active
Cc1ccc(N2C(=S)N(c3ccc(C#N)c(C(F)(F)F)c3)/C(=N\C(=S)Nc3ccc(C#N)c(C(F)(F)F)c3)C2(C)C)cc1,Activity,LNCaP [1],Active
same,Activity,[4],Active
N#Cc1ccc(N2C(=O)C3(CCC3)N(c3ccc(CCC(=O)NCCO)cc3)C2=S)cc1C(F)(F)F,inhibition,LNCaP [5],Active
N#Cc1ccc(N2C(=O)C3(CCC3)N(c3ccc(O)cc3)C2=S)cc1C(F)(F)F,Activity,LNCaP [1],Active
Cc1ccc(N2C(=S)N(c3ccc(C#N)c(C(F)(F)F)c3)C(=O)C2C)cc1 (stereo not drawn),Activity,[7],inactive
CC1(C)C(=O)N(c2ccc(C#N)c(C(F)(F)F)c2)C(=S)N1CCCCCCN=[N+]=[N-],Activity,LNCaP [2],Active
CS(=O)(=O)N1CCN(c2ccc(N3C(=S)N(c4ccc(C#N)c(C(F)(F)F)c4)C(=O)C34CCC4)cc2)CC1,inhibition,LNCaP [5],Active
CC1(C)C(=O)N(c2ccc(C#N)c(C(F)(F)F)c2)C(=S)N1c1ccc(O)cc1,Activity,LNCaP [2],Active
same,Activity,[7],Active
same,Activity,LNCaP [3],Active
COC(=O)c1ccc(N2C(=S)N(c3ccc(C#N)c(C(F)(F)F)c3)C(=O)C2(C)C)cc1,Activity,[4],Active
Cc1ccc(N2C(=S)N(c3ccc(C#N)c(C(F)(F)F)c3)C(=O)C23CCCCCC3)cc1,Activity,LNCaP [2],inactive
Cc1ccc(N2C(=S)N(c3ccc(C#N)c(C(F)(F)F)c3)/C(=N\C(=S)Nc3ccc(C#N)c(C(F)(F)F)c3)C2(C)CF)cc1 (stereo not drawn),Activity,LNCaP [1],Active
same,Activity,[4],Active
N#Cc1ccc(N2C(=O)C3(CCC3)N(c3ccc(CO)cc3)C2=S)cc1C(F)(F)F,IC50,LNCaP [6],0.2 µM
Cc1ccc(N2C(=S)N(c3ccc(C#N)c(C(F)(F)F)c3)C(=O)C23CCCCCCC3)cc1,Activity,LNCaP [2],inactive
CS(=O)(=O)c1ccc(N2C(=S)N(c3ccc(C#N)c(C(F)(F)F)c3)C(=O)C23CCC3)cc1,Activity,[4],Active
CC/N=C1\N(c2ccc(C#N)c(C(F)(F)F)c2)C(=S)N(c2ccc(C)cc2)C1(C)C,Activity,LNCaP [1],Active
same,Activity,[4],Active
Cc1ccccc1N1C(=S)N(c2ccc(C#N)c(C(F)(F)F)c2)C(=O)C12CCC2,Activity,LNCaP [3],Active
CC1(C)C(=O)N(c2ccc(C#N)c(C(F)(F)F)c2)C(=S)N1CCCCCN=[N+]=[N-],Activity,LNCaP [2],Active
N#Cc1ccc(N2C(=O)C3(CCC3)N(c3ccccc3C(=O)O)C2=S)cc1C(F)(F)F,Activity,LNCaP [3],inactive
CC1(C)C(=O)N(c2ccc(C#N)c(C(F)(F)F)c2)C(=S)N1c1ccc(N)cc1,Activity,LNCaP [2],Active
same,Activity,[7],Active
CC1(C)C(=S)N(c2ccc(C#N)c(C(F)(F)F)c2)C(=S)N1c1ccc(O)cc1,Activity,LNCaP [3],Active
CC1(C)C(=O)N(c2ccc(C#N)c(C(F)(F)F)c2)C(=S)N1c1ccccc1,Activity,LNCaP [2],Active
same,Activity,[7],Active
N#Cc1ccc(N2C(=O)C3(CCC3)N(c3ccc(CCC(N)=O)cc3)C2=S)cc1C(F)(F)F,inhibition,LNCaP [5],Active
Cc1ccc(N2C(=S)N(c3ccc(C#N)c(C(F)(F)F)c3)/C(=N\C(=S)Nc3ccc(C#N)c(C(F)(F)F)c3)C23CCC3)cc1,Activity,LNCaP [1],Active
same,Activity,[4],Active
CC(O)c1ccc(N2C(=S)N(c3ccc(C#N)c(C(F)(F)F)c3)C(=O)C23CCC3)cc1 (stereo not drawn),IC50,LNCaP [6],0.2 µM
Cc1ccc(N2C(=S)N(c3ccc(C#N)c(C(F)(F)F)c3)C(=N)C2(C)C)cc1,Activity,LNCaP [3],Active
N#Cc1ccc(N2C(=O)C3(CCC3)N(c3ccc(/C=C/C(N)=O)cc3)C2=S)cc1C(F)(F)F,IC50,LNCaP [6],0.1 µM
N#Cc1ccc(N2C(=O)C3(CCC3)N(c3ccc(/C=C/CO)cc3)C2=S)cc1C(F)(F)F,IC50,LNCaP [6],0.1 µM
